Consider six compounds from ChEMBL document CHEMBL3784973, “A Parallel Synthesis Approach to the Identification of Novel Diheteroarylamide-Based Compounds Blocking HIV Replication: Potential Inhibitors of HIV-1 Pre-mRNA Alternative Splicing” (J Med Chem, 2016).

Each structure is given as a SMILES string. Calls of active or inactive are those of the source. No cut-off for these calls is given here.

A short description of series [1]: Cytotoxicity against GFP-positive human CEM cells expressing CD4+,CXCR4 and CCR5 assessed as cell viability at 8 uM after 24 hrs by Guava viacount assay. In kind it is cell-based, CCRF-CEM. Conditions: read-out: Activity. The method in brief: (§1)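 Uninfected CEM-GXR cells were incubated 24 h with serial dilutions from 62.5 nM to 16 μM final. Viability was read by Guava ViaCount (dye permeability staining with forward scatter gating) as % viable cells. Three independent experiments.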

Series [2] is described as follows: Therapeutic index, ratio of CC50 for GFP-positive human CEM cells expressing CD4+,CXCR4 and CCR5 to EC50 for HIV1 97USSN54 infected in GFP-positive human CEM cells expressing CD4+,CXCR4 and CCR5. The format is cell-based, CCRF-CEM. The conditions noted are these: read-out: TI. The method in brief:
(§2)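 Reporter CEM-GXR T cells (Tat-driven LTR-GFP cassette; RPMI-1640, 10% FCS, penicillin-streptomycin) were infected by coculture with 1% HIV-infected GFP-positive cells. Compound in DMSO was added after inoculation. Infected cells were counted by flow cytometry for GFP at day 3, and EC50 was taken from nonlinear regression. CC50 came from Guava ViaCount viability after 24 h at 0.5–100 μM. Index = CC50/EC50.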

Series [3] is described as follows: Cytotoxicity against GFP-positive human CEM cells expressing CD4+,CXCR4 and CCR5 assessed as cell viability at 1 uM after 24 hrs by Guava viacount assay. In kind it is cell-based, CCRF-CEM. The conditions noted are these: read-out: Activity. The method in brief: as §1
For series [4], the system named is Human immunodeficiency virus 1. As to the kind of experiment: Antiviral activity against HIV1 3B infected in GFP-positive human CEM cells expressing CD4+,CXCR4 and CCR5 assessed as number of infected cells at 1 uM after 3 days. The format is functional, CCRF-CEM. The method in brief:
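CEM-GXR cells (CD4+ T-cell line, Tat-driven LTR-GFP reporter) infected by coculture with 1% HIV-1IIIB-infected cells. Serial dilutions 62.5 nM–16 μM added at inoculation. GFP-positive (infected) cells counted 3 days post-infection. Three independent experiments.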

A short description of series [5]: Therapeutic index, ratio of CC50 for GFP-positive human CEM cells expressing CD4+,CXCR4 and CCR5 to EC50 for […] HIV1 E00443 reverse transcriptase D67N/K70R/Y115F/Q151M/M184V/K219Q mutant infected in GFP-positive human CEM cells expressing CD4+,CXCR4 and CCR5. In kind it is cell-based. The conditions noted are these: ccrf-cem, read-out: TI.
The nature of series [6]: Therapeutic index, ratio of CC50 for GFP-positive human CEM cells expressing CD4+,CXCR4 and CCR5 to EC50 for HIV1 isolate 2948 harboring protease G48V/L90M mutant infected in GFP-positive human CEM cells expressing CD4+,CXCR4 and CCR5. The format is cell-based. Conditions: ccrf-cem, read-out: TI.
A short description of series [7]: Cytotoxicity against GFP-positive human CEM cells expressing CD4+,CXCR4 and CCR5 assessed as cell viability at 100 uM after 24 hrs by Guava viacount assay (reference value: 98%). The format is cell-based, CCRF-CEM. Conditions: read-out: Activity. The method in brief:
(§3)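 For viability, CEM-GXR cells were incubated 24 h with compound at 0.5–100 μM. Guava ViaCount flow assay used DNA-binding dye permeability plus forward scatter to exclude nuclei and debris. Values are % viable cells (±SEM, three independent experiments), and CC50 is the concentration killing 50% of host cells.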

Series [8] in a line: Cytotoxicity against GFP-positive human CEM cells expressing CD4+,CXCR4 and CCR5 assessed as cell viability at 16 uM after 24 hrs by Guava viacount assay. The format is cell-based, CCRF-CEM. The conditions noted are these: read-out: Activity. The essentials: as §1
Series [9] has as its system Human immunodeficiency virus 1. Briefly: Antiviral activity against maraviroc-resistant HIV1 BAL R5 harboring envelop V3 A19T/L20F/T22A/E25D/126V mutant infected in GFP-positive human CEM cells expressing CD4+,CXCR4 and CCR5 after 3 days. In kind it is functional, organism-based. The conditions noted are these: ccrf-cem.
The nature of series [10]: Therapeutic index, ratio of CC50 for GFP-positive human CEM cells expressing CD4+,CXCR4 and CCR5 to EC50 for HIV1 3B infected in GFP-positive human CEM cells expressing CD4+,CXCR4 and CCR5. In kind it is cell-based, CCRF-CEM. The conditions noted are these: read-out: TI. The essentials:
as §2

Series [11] deals with Human immunodeficiency virus 1. As to the kind of experiment: Antiviral activity against subtype A R5 tropic HIV1 97USSN54 infected in GFP-positive human CEM cells expressing CD4+,CXCR4 and CCR5 after 3 days. The format is functional, organism-based. Conditions: Human immunodeficiency virus 1, 97USSN54, CCRF-CEM, 72 h. The essentials: (§4)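 Infected CEM-GXR GFP-reporter cells were exposed to increasing compound concentrations. GFP-positive cells were measured by flow cytometry 3 days after infection. EC50 came from nonlinear regression of the inhibition curves. Mean of three independent determinations.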

The nature of series [12]: Cytotoxicity against GFP-positive human CEM cells expressing CD4+,CXCR4 and CCR5 assessed as cell viability at 4 uM after 24 hrs by Guava viacount assay. Conditions: read-out: Activity. The format is cell-based, CCRF-CEM. The essentials:
as §1

The subject of series [13] is Human immunodeficiency virus 1. As to the kind of experiment: Antiviral activity against INI-resistant HIV1 isolate 11845 harboring integrase G140S/Q148H mutant infected in GFP-positive human CEM cells expressing CD4+,CXCR4 and CCR5 after 3 days. In kind it is functional, organism-based. Conditions: Human immunodeficiency virus 1, isolate 11845, CCRF-CEM, 72 h.
Series [14] in a line: Therapeutic index, ratio of CC50 for GFP-positive human CEM cells expressing CD4+,CXCR4 and CCR5 to EC50 for maraviroc-resistant HIV1 BAL R5 harboring envelop V3 A19T/L20F/T22A/E25D/126V mutant infected in GFP-positive human CEM cells expressing CD4+,CXCR4 and CCR5. The format is cell-based. Conditions: ccrf-cem, read-out: TI.
For series [15], the system named is Human immunodeficiency virus 1. Briefly: Antiviral activity against PI-resistant HIV1 isolate 2948 harboring protease G48V/L90M mutant infected in GFP-positive human CEM cells expressing CD4+,CXCR4 and CCR5 after 3 days. Conditions: Human immunodeficiency virus 1, isolate 2948, CCRF-CEM, 72 h. In kind it is functional, organism-based.
The subject of series [16] is Human immunodeficiency virus 1. Briefly: Antiviral activity against HIV1 NL4-3 infected in GFP-positive human CEM cells expressing CD4+,CXCR4 and CCR5 at 2 uM after 3 days by flow cytometric analysis. The format is functional, organism-based. Conditions: CCRF-CEM. The essentials: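 Library screen of HIV-1 spread in CEM-GXR cells cocultured with 1% HIV-1NL4-3-infected (GFP+) cells. Cells were grown in RPMI-1640 with 10% FCS and penicillin-streptomycin, and selected with G418 and hygromycin B during propagation. Compound at final 2 μM in DMSO was added right after inoculation. Infection was read by flow cytometry of GFP.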

Series [17] is described as follows: Cytotoxicity against GFP-positive human CEM cells expressing CD4+,CXCR4 and CCR5 assessed as cell viability at after 24 hrs by Guava viacount assay. In kind it is cell-based, CCRF-CEM. The method in brief:
as §3

The nature of series [18]: Therapeutic index, ratio of CC50 for GFP-positive human CEM cells expressing CD4+,CXCR4 and CCR5 to EC50 for INI-resistant HIV1 isolate 11845 harboring integrase G140S/Q148H mutant infected in GFP-positive human CEM cells expressing CD4+,CXCR4 and CCR5. The format is cell-based. The conditions noted are these: ccrf-cem, read-out: TI.
Series [19] concerns Human immunodeficiency virus 1. As to the kind of experiment: Antiviral activity against subtype B X4 tropic HIV1 3B infected in GFP-positive human CEM cells expressing CD4+,CXCR4 and CCR5 after 3 days. In kind it is functional, organism-based. Conditions: Human immunodeficiency virus 1, 3B, CCRF-CEM, 72 h. The essentials:
as §4

Series [20] relates to Human immunodeficiency virus 1. Briefly: Antiviral activity against […]-resistance HIV1 E00443 harboring reverse transcriptase D67N/K70R/Y115F/Q151M/M184V/K219Q mutant infected in GFP-positive human CEM cells expressing CD4+,CXCR4 and CCR5 after 3 days. The format is functional, organism-based. Conditions: Human immunodeficiency virus 1, E00443, CCRF-CEM, 72 h.

Turning to `Cn1ccc(=O)c(C(=O)Nc2nsc3ccc([N+](=O)[O-])cc23)c1`, the viability at 24 h, 8 µM in series [1] stood at 80.9%. Further, the selectivity ratio in [2] was over 111; in [5], over 77; in series [6], over 71; in series [10], over 166; in [14] it was over 111; in series [18], over 66. Moreover, the viability at 24 h, 1 µM in [3] is 89.6%. Besides, the Activity in series [4] came out at 18.4%. Also, in series [7], the viability at 24 h, 100 µM was determined as 68.8%. Moreover, in series [8], the viability at 24 h, 16 µM stood at 78.7%. Further, the EC50 (as a rule, the concentration at which the effect is half-maximal) in series [9] amounted to 900 nM; in [11], 900 nM; in series [13], 1500 nM; in series [15], 1400 nM; in series [19], 600 nM; in [20] it was 1300 nM. Moreover, in series [12], the viability at 24 h, 4 µM turned out to be 81.5%. Besides, in [16], the “antiviral activity call (active/inactive)” value was “Active”. For the same compound, in series [17], the CC50 (usually the concentration at which the toxic effect on the cells reaches its halfway point) at 24 h was over 100000 nM.
Take `COCCOc1cc(=O)n(C)cc1C(=O)Nc1nsc2ccc([N+](=O)[O-])cc12`: the “antiviral activity call (active/inactive)” value in [16] is “Active”.
In the case of `Nc1nc(=O)n([C@@H]2CS[C@H](CO)O2)cc1F` [EMTRICITABINE], in [19], a half-maximal response (EC50) required 40 nM.
Turning to `COCCOc1ccncc1C(=O)Nc1nsc2ccc([N+](=O)[O-])cc12`, the “antiviral activity call (active/inactive)” value in series [16] is “Active”.
On the same count and under the same terms, then `COc1cc(C(=O)Nc2nsc3ccc([N+](=O)[O-])cc23)ccn1`, with “Active”.
For `Cc1c2ccnc(Cl)c2cc2c3cn(C)ccc-3nc12`, the viability at 24 h, 8 µM in series [1] is 19.9%. Also, the viability at 24 h, 1 µM in [3] stood at 85.5%. For the same compound, in [4], the Activity is 17.7%. Further, the viability at 24 h, 16 µM in series [8] stood at 11.9%. In addition, the viability at 24 h, 4 µM in series [12] was 33.2%.
